Compound activity deposited in PubChem BioAssay by several laboratories.
Most compounds without a hit are left out; they make up all but 4.8% or so of the library.
STAT1 act = activators of IFN-gamma induced STAT1 signaling; NIH 3T3 STAT1-luciferase reporter, luminescence; 100% = IFN-gamma alone, no compound; activation (% of control), % at 5.5 µM; 2.6% of 200,000 active; AID 932;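 active = activation above the screen-wide mean activation plus 3 SD, cut at about 130% in these data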
FLuc act counter = affects firefly luciferase, flagging false hits in luciferase stimulation screens; P08659; ATPlite luciferase biochemical, luminescence, 10 min; 0 = ATP-free wells, 1 = DMSO control; activation factor at 10 µM; 200,000 tested, under 10 active;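 active = luciferase activation factor, scaled between plate controls, of at least 2 with compound at 10 µM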
Target sequence (P08659 whole entry, looked up): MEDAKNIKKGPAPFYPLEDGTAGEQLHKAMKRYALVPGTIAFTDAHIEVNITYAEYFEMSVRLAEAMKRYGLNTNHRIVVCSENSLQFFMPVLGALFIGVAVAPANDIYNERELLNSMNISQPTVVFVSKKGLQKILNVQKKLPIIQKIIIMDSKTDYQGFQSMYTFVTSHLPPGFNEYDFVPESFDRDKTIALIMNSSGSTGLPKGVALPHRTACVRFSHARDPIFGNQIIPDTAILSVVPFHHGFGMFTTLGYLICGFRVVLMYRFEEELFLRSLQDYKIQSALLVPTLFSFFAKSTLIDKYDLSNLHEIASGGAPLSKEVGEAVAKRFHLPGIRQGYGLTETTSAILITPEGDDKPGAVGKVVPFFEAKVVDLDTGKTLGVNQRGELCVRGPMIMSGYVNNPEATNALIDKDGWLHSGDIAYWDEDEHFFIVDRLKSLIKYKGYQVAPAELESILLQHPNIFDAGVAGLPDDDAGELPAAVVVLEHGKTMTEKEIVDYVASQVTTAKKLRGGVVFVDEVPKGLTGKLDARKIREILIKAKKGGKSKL
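System: cell-free luciferase reagent; medium: PBS as buffer for the ATP substrate; doses: test compounds dosed from 2 mM stocks in 100% DMSO; incubation: 10 min, room temperature; measured by: luminescence from luciferase reaction; read-out: luciferase activation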
NF-kB neuron act = raises NF-kB expression in human neuronal cells | NF-kB reporter expression; active compounds read high | fold change at 12.5 µM | 1.6% of 190,000 active | AID 1239; in the data active = fold change above about 3.3
APP 5UTR inh = APP translation inhibition | SH-SY5Y APP 5'UTR-luciferase reporter, luminescence | inhibition, % at 2 µM | 0.82% of 190,000 active | AID 1285;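 active = inhibition above a set limit, derived from the sample mean plus 3 SD, cut at about 45% in these data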
APP 5'UTR act = activates APP 5'UTR luciferase reporter | 1% of 190,000 active | SH-SY5Y APP 5'UTR luciferase reporter, luminescence; zero percent = DMSO vehicle wells | AID 1276 | activation, % at 2 µM;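 active = activation above a set limit, based on mean plus 3 SD of controls, cut at about 140% in these data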
FLuc inhib CS = Photinus pyralis luciferase inhibition counter-screen; P08659; inhibition, % at 10 µM; ATPLite firefly luciferase biochemical luminescence, 10 min; 1.5% of 200,000 active; AID 1006;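 active = inhibition above about 50% when tested at 10 µM, limit read from the data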
Numbers stand for hits; 0 = inactive; - = not tested or not shown.

SMILES	STAT1 act	FLuc act counter	NF-kB neuron act	APP 5UTR inh	APP 5'UTR act	FLuc inhib CS
CCCNC(=O)c1nc(C)n(-c2ccc([N+](=O)[O-])cc2)n1	0	0	0	0	0	0
CCOc1ccc(C2CC(=O)NC(SCC(=O)OC)=C2C#N)cc1 (configuration not stated)	0	0	0	0	0	0
COc1ccc(/C=C2\SC(=S)N(CCCC(=O)NNC(=O)c3ccccc3O)C2=O)cc1	0	0	0	65	0	0
COc1ccc(N=Cc2c(O)c3ccccc3oc2=O)cc1	140	0	0	0	0	88
CCCCC(=O)Nc1ccc(C(=O)N2CCN(c3ccccc3OC)CC2)cc1	0	0	0	68.7	0	0
COCc1cc(C)nc2sc(C(=O)N3CCCCC3)c(N)c12	0	0	0	0	0	0
Cc1ccc(C)c(S(=O)(=O)N2CCN(c3ncccn3)CC2)c1	0	0	4.8	0	0	0
CCC(=O)Nc1ccc(C(=O)NNC(=O)c2cc(OC)c(OC)c(OC)c2)cc1	0	0	0	0	0	0
CCCC(C)NS(=O)(=O)c1ccc(OC)c(C)c1 (configuration not stated)	0	0	0	0	0	0
Cc1ccc(S(=O)(=O)N2C(=O)CCC2C(=O)Nn2cnnc2)cc1 (configuration not stated)	0	0	0	-	-	0
CCc1ccccc1NC(=O)c1onc(C)c1Cl	0	0	0	0	0	0
CCC(C)n1c(OC)nc2c1c(=O)n(C)c(=O)n2C (configuration not stated)	0	0	0	0	0	0
COc1ccccc1-c1cc(SC)c(C#N)c(=O)o1	133	0	0	0	0	0
CCCn1c(=O)[nH]c(=O)c2c1nc(-c1ccccc1)n2CCN1CCOCC1	0	0	0	0	0	0
Cc1ccc(C(=O)N/N=C/c2ccc([N+](=O)[O-])s2)cc1	0	0	0	70.3	0	0
COc1ccc(/C(C)=N/OCC(=O)N2CC3(C)CC2CC(C)(C)C3)cc1 (configuration not stated)	0	0	0	0	0	0
O=c1[nH]c(=O)c2nc(-c3ccc(Cl)cc3)cnc2[nH]1	0	0	0	0	0	0
Cn1ccnc1SCC(=O)Nc1nc2ccccc2s1	134	0	0	0	0	0
CN1CCN(c2ccc([N+](=O)[O-])cc2C(=O)N2CCOCC2)CC1	0	0	0	0	0	0
CNC(=S)N/N=C/c1c(C)nn(-c2ccccc2)c1Cl	0	0	0	0	0	0
COc1ccccc1Oc1ccc(N/C=C/C(=O)c2ccco2)cc1	143.1	0	5.21	0	0	0
O=C(/C=C1\NC2(CCCC2)Cc2ccccc21)C(=O)N/N=C/c1ccccc1O	0	0	0	66.6	0	0
CCCc1cc2c(-c3ccccc3)cc(=O)oc2cc1OCc1ccc(C(=O)O)o1	0	0	0	0	0	0
CCOCCCNC(=O)C(NC(=O)c1cnccn1)c1ccc(C)cc1 (configuration not stated)	0	0	0	0	0	0
Cc1sc2nc3c(SC(C)C(=O)O)cc(C(=O)c4ccccc4O)cn3c(=O)c2c1C (configuration not stated)	0	0	0	0	0	0
SMILES	STAT1 act	FLuc act counter	NF-kB neuron act	APP 5UTR inh	APP 5'UTR act	FLuc inhib CS
Cc1cc(NC(=O)CCC(=O)NNC(=O)c2ccc(C(C)(C)C)cc2)no1	0	0	0	0	0	78
Nc1[nH]nc2ncc3cc4ccccc4nc3c12	138.8	0	0	0	0	0
Cc1ccc(N/C=C(/C#N)c2ccsc2)cc1	134	0	0	0	0	0
Cc1ccc2nc3c(cc(C#N)c(=N)n3CCCN3CCOCC3)c(=O)n2c1	0	-	-	0	0	-
COCCOC(=O)c1[nH]c2c(c1C)C(=O)CC(c1ccc(F)cc1)C2 (configuration not stated)	0	0	0	0	0	0
Fc1cccc(Cl)c1Cn1nnc(-c2ccc3c(c2)OCO3)n1	0	0	3.57	0	0	0
O=C(/C=C/c1ccc(Cl)cc1Cl)c1ccc[nH]1	0	0	0	0	0	52
O=C(Nc1ncccc1Cl)c1ccc2c(c1)OCCO2	138	0	0	0	0	0
O=[N+]([O-])c1ccccc1N/N=C\c1ccccc1Cl	0	0	3.67	-	-	0
CN(C)CC(C)(C)CNS(=O)(=O)c1ccc(Cl)s1	0	0	0	0	0	0
Cc1ccc(/C=C/c2nc3ccccc3s2)s1	0	0	0	0	0	91.1
Cc1ccc(/C=C/C(=O)Nc2ccc([N+](=O)[O-])cc2)o1	0	0	0	0	0	0
CN(C)c1ccc(N=Nc2ccccc2C(=O)OCC(=O)N2CCCCCC2)cc1	0	0	0	0	0	72
Cc1c(C(=O)O)[nH]c2c1C(=O)CC(c1ccccc1)C2 (configuration not stated)	0	0	0	0	0	0
COc1ccc(Nc2nc(C(F)(F)F)nc(C)c2C#N)cc1	0	0	0	0	0	0
CC(=O)c1cccc(NC(=S)NC(=O)c2ccc(C)cc2Cl)c1	131	0	0	0	0	0
COC(=O)CSc1ncnc2c1sc1nc3c(cc12)COC(C)(C)C3	0	0	-	0	0	0
CC(C)(C)C1CCc2c(C(=O)N/N=C/c3cccs3)csc2C1 (configuration not stated)	129.2	0	0	0	0	0
COc1cccc(NC(=O)c2csc3c2CCCC3)c1	144.9	0	0	0	0	0
CC(=O)CSc1ccc(-c2nc3cc(C)c(C)cc3[nH]2)cn1	0	0	0	0	0	85
CN(C)c1cccc(C(=O)N/N=C/c2ccsc2)c1	0	0	0	0	0	90.0
Cc1ccc(NC(=O)/C=C/c2ccc([N+](=O)[O-])s2)c(C)c1	0	0	0	93.3	0	0
Fc1ccc(-c2nc3n(n2)Cc2ccccc2-3)cc1	0	0	6.72	0	173.4	74.7
Fc1ccc2c(Cl)c(-c3nnc(-c4cccs4)o3)sc2c1	0	0	0	0	146	0
S=C(Nc1ccccc1Cl)N1CCC(c2ccccc2)C1 (configuration not stated)	148	0	3.4	0	0	0
SMILES	STAT1 act	FLuc act counter	NF-kB neuron act	APP 5UTR inh	APP 5'UTR act	FLuc inhib CS
CCOc1cc(/C=C/c2cc(C(=O)O)c3ccccc3n2)ccc1O	0	0	0	0	0	73
S=C(Nc1ccccc1Cl)N1CCCCCC1	0	0	0	0	0	0
O=c1cc(-c2ccc(F)cc2F)[nH]c2ccccc12	0	0	0	0	0	0
CN(C)c1ccc(Nc2nc(-c3cccnc3)cs2)cc1	147	0	4.3	0	188	78
O=C(Nc1ccccn1)c1ccc2c(c1)OCCO2	0	0	4.2	0	0	74
CCOC(=O)C1(CC2CC2)CCN(Cc2ccc3cccc(F)c3n2)CC1	0	0	0	0	0	0
Oc1ccc(/C=N/Nc2nc(N3CCCC3)nc(N3CCCC3)n2)cc1O	132	0	0	0	0	0
Cc1cc2cc(CNC(=S)NC3CCCCC3)ccc2n1C	0	0	0	0	0	0
CCNC(=O)O/N=C(\C)c1sc(-c2ccc(Cl)cc2)nc1C	143.8	0	7.07	0	160.4	0
O=c1cc(-c2c(F)c(F)c(F)c(F)c2F)oc2ccccc12	0	0	0	0	0	0
C/C(=N\OC(=O)NC(C)C)c1sc(-c2ccc(Cl)cc2)nc1C	0	0	5.79	0	0	0
